# Assay results from different studies.
# pKd: −log10 of the molar value.
# Effect on: binding
# USP7: Ubiquitin carboxyl-terminal hydrolase 7 (USP7, Homo sapiens, UniProt Q93009)
# MET: Hepatocyte growth factor receptor (MET, Homo sapiens, UniProt P08581)
# Tumor necrosis factor receptor superfamily member 9: Tumor necrosis factor receptor superfamily member 9 (Homo sapiens, UniProt Q07011)
SMILES,target,assay,setting,pKd
CC[C@H](C)[C@H](NC(=O)[C@H](CCC(=O)O)NC(=O)[C@H](CCC(=O)O)NC(=O)[C@H](CCC(N)=O)NC(=O)[C@@H](NC(=O)[C@@H](N)CC(=O)O)[C@@H](C)CC)C(=O)N[C@@H](CC(C)C)C(=O)N[C@@H](CO)C(=O)NCC(=O)N[C@@H](CCCCN)C(=O)N[C@@H](CO)C(=O)O,USP7,ITC,pH 8,3.37
CC(c1ccccc1)n1cc(-c2ccccn2)c(=O)[nH]c1=O (stereo not shown),MET,,,5.30
CC[C@H](C)[C@H](NC(=O)[C@H](CC(C)C)NC(=O)CNC(=O)[C@@H](N)CCCCN)C(=O)N[C@@H](CC(=O)O)C(=O)N[C@@H](Cc1ccc(O)cc1)C(=O)N[C@@H](Cc1ccc(O)cc1)C(=O)N[C@@H](CC(C)C)C(=O)N[C@@H](CCSC)C(=O)N1CCC[C@H]1C(=O)N[C@@H](CO)C(=O)N[C@@H](CC(C)C)C(=O)N[C@@H](CO)C(=O)N[C@H](C(=O)N[C@H](C(=O)N[C@@H](CO)C(=O)N[C@@H](CCCNC(=N)N)C(=O)N[C@@H](CO)C(=O)NCC(=O)N[C@@H](CCCCN)C(=O)O)[C@@H](C)O)[C@@H](C)O,USP7,ITC,pH 8,4.59
CCCC[C@@H]1NC(=O)[C@H](Cc2ccc(O)cc2)NC(=O)[C@@H]2CCCN2C(=O)[C@H](CC(=O)O)NC(=O)[C@H](C)NC(=O)[C@H](Cc2ccccc2)NC(=O)[C@@H]2CSCCC(=O)N3CN(CN(C3)C(=O)CCSC[C@@H](C(=O)N[C@@H](C)C(N)=O)NC1=O)C(=O)CCSC[C@H](NC(C)=O)C(=O)N[C@@H](CC(C)(C)C)C(=O)N1CCC[C@H]1C(=O)N[C@@H](CCC(=O)O)C(=O)N[C@H](CCCCNC(=O)CCc1cn(CCOCCOCCOCCOCCOCCC(=O)NCCCC[C@H]3NC(=O)[C@H](Cc4cccc5ccccc45)NC(=O)[C@@H]4CCCN4C(=O)[C@@H](NC(C)=O)CSCCC(=O)N4CN5CN(C4)C(=O)CCSC[C@H](NC3=O)C(=O)N[C@@H](CCSC)C(=O)N[C@@H](CCCCNC(=N)N)C(=O)N[C@@H](CC(=O)O)C(=O)N[C@@H](Cc3c[nH]c4ccccc34)C(=O)N[C@@H](CO)C(=O)N[C@@H]([C@@H](C)O)C(=O)N3CCC[C@H]3C(=O)N3C[C@H](O)C[C@H]3C(=O)N[C@@H](Cc3c[nH]c4ccccc34)C(=O)N[C@H](C(N)=O)CSCCC5=O)nn1)C(=O)N1CCC[C@H]1C(=O)N[C@@H](Cc1ccc(O)cc1)C(=O)N2,Tumor necrosis factor receptor superfamily member 9,SPR,,8.37
OC[C@H]1OC(O)[C@H](O)[C@@H](O)[C@@H]1O (stereo partly shown),"Hexokinase-4 (GCK, Homo sapiens, UniProt P35557)",stopped-flow,,2.30
C[C@@H](c1ccccc1)n1cc(-c2cc(F)cc(F)c2)c(=O)[nH]c1=O,MET,,,6.00
CCCC[C@@H]1NC(=O)[C@H](Cc2ccc(O)cc2)NC(=O)[C@@H]2CCCN2C(=O)[C@H](CC(=O)O)NC(=O)[C@H](C)NC(=O)[C@H](Cc2ccccc2)NC(=O)[C@@H]2CSCCC(=O)N3CN(CN(C3)C(=O)CCSC[C@@H](C(=O)N[C@@H](C)C(N)=O)NC1=O)C(=O)CCSC[C@H](NC(=O)[C@H](C)NC(C)=O)C(=O)N[C@@H]([C@@H](C)CC)C(=O)N[C@@H](CCC(=O)O)C(=O)N[C@@H](CCC(=O)O)C(=O)N[C@H](CCCCNC(=O)CCc1cn(CCOCCOCCOCCOCCOCCC(=O)N[C@H]3CSCCC(=O)N4CN5CN(C4)C(=O)CCSC[C@H](NC(=O)[C@@H](CC(=O)O)NC(=O)[C@H](Cc4cccc6ccccc46)NC(=O)[C@@H]4CCCN4C3=O)C(=O)N[C@@H](CCSC)C(=O)N[C@@H](CCCCNC(=N)N)C(=O)N[C@@H](CC(=O)O)C(=O)N[C@@H](Cc3c[nH]c4ccccc34)C(=O)N[C@@H](CO)C(=O)N[C@@H]([C@@H](C)O)C(=O)N3CCC[C@H]3C(=O)N3C[C@H](O)C[C@H]3C(=O)N[C@@H](Cc3c[nH]c4ccccc34)C(=O)N[C@H](C(N)=O)CSCCC5=O)nn1)C(=O)N[C@@H](CCC(N)=O)C(=O)N[C@@H](Cc1ccc(O)cc1)C(=O)N2,Tumor necrosis factor receptor superfamily member 9,SPR,,7.37
Cc1n[nH]c2c(-c3cn(C(C)c4ccccc4)c(=O)[nH]c3=O)cccc12 (stereo not shown),MET,,,6.70
CCCC[C@@H]1NC(=O)[C@H](Cc2ccc(O)cc2)NC(=O)[C@@H]2CCCN2C(=O)[C@H](CC(=O)O)NC(=O)[C@H](C)NC(=O)[C@H](Cc2ccccc2)NC(=O)[C@@H]2CSCCC(=O)N3CN(CN(C3)C(=O)CCSC[C@@H](C(N)=O)NC1=O)C(=O)CCSCCC(=O)N[C@@H](CC(C)(C)C)C(=O)N1CCC[C@H]1C(=O)N[C@@H](CCC(=O)O)C(=O)N[C@H](CCCCNC(=O)CCc1cn(CCOCCOCCOCCOCCOCCC(=O)N[C@H]3CSCCC(=O)N4CN5CN(C4)C(=O)CCSC[C@H](NC(=O)[C@@H](CC(=O)O)NC(=O)[C@H](Cc4cccc6ccccc46)NC(=O)[C@@H]4CCCN4C3=O)C(=O)N[C@@H](CCSC)C(=O)N[C@@H](CCCCNC(=N)N)C(=O)N[C@@H](CC(=O)O)C(=O)N[C@@H](Cc3c[nH]c4ccccc34)C(=O)N[C@@H](CO)C(=O)N[C@@H]([C@@H](C)O)C(=O)N3CCC[C@H]3C(=O)N3C[C@H](O)C[C@H]3C(=O)N[C@@H](Cc3c[nH]c4ccccc34)C(=O)N[C@H](C(N)=O)CSCCC5=O)nn1)C(=O)N1CCC[C@H]1C(=O)N[C@@H](Cc1ccc(O)cc1)C(=O)N2,Tumor necrosis factor receptor superfamily member 9,SPR,,7.92
CN1CN(c2ccccc2)C2(CCN(CCCC(=O)c3ccc(F)cc3)CC2)C1=O,"D(2) dopamine receptor (Drd2, Rattus norvegicus, UniProt P61169)",radioligand,cell membranes,10.05
